Experimental data published in article PMC2834874 (Bioorganic & medicinal chemistry letters, 2010).

How the values were obtained:
Type in all cases: cell-based
M5 = target: T1, M5 (Homo sapiens, UniProt P08912); assay: Potentiation of ~EC20 ACh, calcium mobilization in M5 CHO cells
T1 sequence (P08912 1-532): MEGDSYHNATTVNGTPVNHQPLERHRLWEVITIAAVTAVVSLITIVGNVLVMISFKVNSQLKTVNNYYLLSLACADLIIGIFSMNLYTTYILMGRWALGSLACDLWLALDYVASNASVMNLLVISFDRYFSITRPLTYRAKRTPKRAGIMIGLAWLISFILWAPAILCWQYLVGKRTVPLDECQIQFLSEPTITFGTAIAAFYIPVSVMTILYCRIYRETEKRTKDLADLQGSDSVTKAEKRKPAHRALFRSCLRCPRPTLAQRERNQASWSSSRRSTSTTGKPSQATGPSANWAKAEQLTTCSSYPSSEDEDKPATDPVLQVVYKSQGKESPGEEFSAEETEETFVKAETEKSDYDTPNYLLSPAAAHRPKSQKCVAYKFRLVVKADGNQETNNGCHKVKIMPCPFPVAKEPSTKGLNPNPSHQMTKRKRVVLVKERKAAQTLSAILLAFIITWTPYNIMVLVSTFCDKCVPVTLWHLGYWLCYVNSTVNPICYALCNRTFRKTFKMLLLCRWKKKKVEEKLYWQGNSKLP
Procedure, shortened: (§1)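 Potentiation of an ~EC20 ACh response read as intracellular calcium mobilization in CHO cells expressing single receptor subtypes. M2 and M4 lines are co-transfected with chimeric Gqi5 to couple to calcium, while M3 and M5 lines are used directly. Data are means of independent determinations.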

M1 [1] = target: T2, M1 (Homo sapiens, UniProt P11229); assay: ACh CRC fold-shift experiments, calcium mobilization in M1 CHO cells
T2 sequence (P11229 1-460): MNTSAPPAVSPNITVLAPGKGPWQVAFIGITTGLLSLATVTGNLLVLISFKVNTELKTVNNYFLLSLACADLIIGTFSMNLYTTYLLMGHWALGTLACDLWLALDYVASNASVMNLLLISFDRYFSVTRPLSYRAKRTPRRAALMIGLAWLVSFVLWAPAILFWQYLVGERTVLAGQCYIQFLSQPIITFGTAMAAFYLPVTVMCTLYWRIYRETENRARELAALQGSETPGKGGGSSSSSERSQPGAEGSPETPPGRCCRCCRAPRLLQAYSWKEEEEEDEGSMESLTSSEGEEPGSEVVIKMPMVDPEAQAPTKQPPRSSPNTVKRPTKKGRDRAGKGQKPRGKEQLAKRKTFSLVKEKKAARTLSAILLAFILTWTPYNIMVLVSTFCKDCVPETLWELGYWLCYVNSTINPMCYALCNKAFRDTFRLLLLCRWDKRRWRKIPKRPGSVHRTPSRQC
Procedure, shortened: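 ACh concentration-response curve run alone and with the test compound at 10 μM or 30 μM. Intracellular calcium mobilization measured in CHO cells expressing M1. The fold leftward shift of the ACh curve is taken, and intrinsic allosteric agonism is recorded from the response to compound alone. Values are means of at least three independent determinations.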

M3 = M3 (Homo sapiens, UniProt P20309); assay: Potentiation of ~EC20 ACh, calcium mobilization in M3 CHO cells
M3, sequence (P20309 whole entry): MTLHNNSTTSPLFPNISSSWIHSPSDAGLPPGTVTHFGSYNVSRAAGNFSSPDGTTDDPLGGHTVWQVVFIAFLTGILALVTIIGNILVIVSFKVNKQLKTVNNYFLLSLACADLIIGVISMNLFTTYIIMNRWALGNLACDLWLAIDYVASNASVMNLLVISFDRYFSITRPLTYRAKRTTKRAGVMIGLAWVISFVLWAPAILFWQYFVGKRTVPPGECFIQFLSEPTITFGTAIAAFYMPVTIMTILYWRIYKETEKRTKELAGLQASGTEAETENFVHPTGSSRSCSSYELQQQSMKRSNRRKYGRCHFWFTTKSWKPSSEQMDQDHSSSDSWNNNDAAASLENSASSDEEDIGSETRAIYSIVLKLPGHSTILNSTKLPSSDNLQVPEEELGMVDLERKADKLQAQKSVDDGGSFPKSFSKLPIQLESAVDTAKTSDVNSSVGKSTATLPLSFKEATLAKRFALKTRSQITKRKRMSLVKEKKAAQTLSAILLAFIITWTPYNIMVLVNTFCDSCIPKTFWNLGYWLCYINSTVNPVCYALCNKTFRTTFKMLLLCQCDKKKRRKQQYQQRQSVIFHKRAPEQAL
Procedure, shortened: as §1

M2 = target: T3, M2 (Homo sapiens, UniProt P08172); assay: Potentiation of ~EC20 ACh, calcium mobilization in M2/Gqi5 CHO cells; conditions: up to 30 μM
T3 sequence (P08172 1-466): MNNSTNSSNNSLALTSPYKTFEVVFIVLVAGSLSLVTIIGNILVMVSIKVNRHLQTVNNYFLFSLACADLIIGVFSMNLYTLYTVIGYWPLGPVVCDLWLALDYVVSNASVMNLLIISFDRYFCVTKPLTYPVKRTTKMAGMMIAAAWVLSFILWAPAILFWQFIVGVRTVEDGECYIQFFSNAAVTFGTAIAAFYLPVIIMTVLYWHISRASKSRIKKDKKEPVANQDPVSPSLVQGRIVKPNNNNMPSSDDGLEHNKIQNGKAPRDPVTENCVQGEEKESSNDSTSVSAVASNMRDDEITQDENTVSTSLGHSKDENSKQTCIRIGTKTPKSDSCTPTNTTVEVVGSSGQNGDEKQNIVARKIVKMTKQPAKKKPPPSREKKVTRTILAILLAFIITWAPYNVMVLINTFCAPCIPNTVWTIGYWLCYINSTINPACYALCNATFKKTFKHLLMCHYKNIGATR
Procedure, shortened: as §1

M4 = target: T4, M4 (Homo sapiens, UniProt P08173); assay: Potentiation of ~EC20 ACh, calcium mobilization in M4/Gqi5 CHO cells; conditions: up to 30 μM
T4 sequence (P08173 1-479): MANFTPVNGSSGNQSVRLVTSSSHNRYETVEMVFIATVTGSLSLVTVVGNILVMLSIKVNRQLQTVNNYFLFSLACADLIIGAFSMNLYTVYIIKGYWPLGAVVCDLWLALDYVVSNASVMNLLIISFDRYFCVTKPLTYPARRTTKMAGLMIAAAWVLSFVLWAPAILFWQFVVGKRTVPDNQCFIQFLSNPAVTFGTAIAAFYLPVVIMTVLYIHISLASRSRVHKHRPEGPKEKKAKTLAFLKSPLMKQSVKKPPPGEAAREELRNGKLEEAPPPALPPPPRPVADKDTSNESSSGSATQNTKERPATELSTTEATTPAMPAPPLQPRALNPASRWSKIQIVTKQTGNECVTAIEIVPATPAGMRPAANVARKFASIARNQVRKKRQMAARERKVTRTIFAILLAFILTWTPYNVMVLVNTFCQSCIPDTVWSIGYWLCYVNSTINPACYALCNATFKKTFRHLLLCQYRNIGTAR
Procedure, shortened: as §1

M1 [2] = target: T2, M1; conditions: M1 EC50 ratio

selectivity versus M5 (M5; CRC in presence of ~EC20 ACh)	Fold-shift of the ACh CRC at M5 (M1 [1]; 10 μM compound)	intrinsic allosteric agonism (M1 [1]; M1 fold-shift experiment, at 30 μM)	selectivity versus M3 (M3; CRC in presence of ~EC20 ACh)	activation of M5 (M5; up to 30 μM)	activation of M2 (M2)	Fold-shift of the ACh CRC at M5 (M1 [1]; 30 μM compound)	activation of M4 (M4)	increase in potency over VU0365137 (9a) (M1 [2])	activation of M3 (M3; up to 30 μM)	SMILES
good selectivity	approximately 5 fold	~30%	good selectivity	–	–	–	–	–	–	Cn1cc(-c2ccc(CN3C(=O)C(=O)c4ccccc43)cc2)cn1 [Compound 9a]
–	–	–	–	minimal/no activation	minimal/no activation	approximately 3 fold	minimal/no activation	three-fold increase	minimal/no activation	Cn1cc(-c2ccc(CN3C(=O)C(=O)c4ccccc43)c(F)c2)cn1 [Compound 12a]
